According to ChEMBL document CHEMBL4673191, “A scaffold hopping strategy to generate new aryl-2-amino pyrimidine MRSA biofilm inhibitors” (RSC Med Chem, 2021):
pIC50: −log10 of the molar value. Calls of active or inactive are those of the source. No cut-off for these calls is given here.

What was measured:
[1] = test system: Acinetobacter baumannii; assay: Potentiation of colistin-induced antibacterial activty against Acinetobacter baumannii ATCC 4106 assessed as colistin MIC at 60 uM incubated for 16 hrs by broth microdilution assay (reference value: 1024 microg/ml); type: functional
Procedure, shortened: (§1)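 Cultures grown 4–6 h in CAMHB, diluted to 5 x 10⁵ CFU/mL. Compound added to aliquots from 100 mM DMSO stock; one aliquot left undosed for colistin MIC alone. Colistin serially diluted 2-fold in the compound-dosed suspension; compound-alone wells kept. Stationary, 37 °C, 16 h, then OD₆₀₀. Colistin MIC = lowest concentration giving 90% growth inhibition vs untreated. Duplicate, at least twice.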

[2] = test system: Klebsiella pneumoniae; assay: Antibacterial activity against Klebsiella pneumoniae B9 assessed as reduction in bacterial growth incubated for 16 hrs by broth microdilution assay; type: functional
Procedure, shortened: (§2)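 Bacteria grown 4–6 h in CAMHB, subcultured to 5 x 10⁵ CFU/mL in fresh CAMHB. Compound added from 100 mM DMSO stock, then 2-fold serial dilution in microtiter plate; untreated and media-only wells as controls. Stationary incubation at 37 °C for 16 h, then OD₆₀₀ read. MIC taken as lowest concentration giving 90% growth inhibition vs untreated. Duplicate, repeated at least twice.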

[3] = test system: Acinetobacter baumannii; assay: Antibacterial activity against Acinetobacter baumannii ATCC 4106 assessed as reduction in bacterial growth incubated for 16 hrs by broth microdilution assay; type: functional; procedure, shortened: as §2
[4] = test system: Staphylococcus aureus; assay: Inhibition of biofilm formation in methicillin-resistant Staphylococcus aureus ATCC 43300 incubated for 24 hrs by crystal violet staining based assay; type: functional, organism-based; details: ATCC 43300, 24 h
Procedure, shortened: (§3)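 Overnight culture subcultured to OD600 0.01 in TSB with 2.0% (w/v) glucose; compound diluted in this medium, 100 µL per well of PVC plates, static incubation 24 h at 37 °C. Wells washed with water, stained with 0.1% crystal violet 30 min at ambient temperature, stain solubilized in ethanol, OD540 read minus no-biofilm background. Duplicates, at least two separate repeats.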

[5] = test system: Staphylococcus aureus; assay: Inhibition of biofilm formation in methicillin-resistant Staphylococcus aureus ATCC 43300 at 200 uM incubated for 24 hrs by crystal violet staining based assay relative to control; type: functional; procedure, shortened: as §3
[6] = test system: Staphylococcus aureus; assay: Antibiofilm activity against preformed methicillin-resistant Staphylococcus aureus ATCC 43300 assessed as dispersion of biofilm at 100 uM incubated for 24 hrs by crystal violet staining based assay; type: functional, organism-based
Procedure, shortened: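 Overnight culture in TSB + 2.0% glucose subcultured to OD600 0.01 in TSBG; 100 µL per well of PVC plates, static 37 °C for 24 h to form biofilm. After washing, compound in medium added for a further 24 h at 37 °C; medium-only control. Washed, 0.1% crystal violet 30 min, ethanol-solubilized, OD540 with no-biofilm background subtracted. Duplicates, ≥2 repeats.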

[7] = test system: Staphylococcus aureus; assay: Antibacterial activity against methicillin-resistant Staphylococcus aureus ATCC 43300 assessed as inhibition of planktonic bacterial growth at IC50 incubated for 24 hrs by colony counter analysis; type: functional
Procedure, shortened: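 MRSA 43300 grown overnight in TSB with 2.0% glucose (TSBG), inoculated into fresh TSBG at OD600 0.01, compound added to 3 mL tube cultures; untreated control. Shaken at 37 °C; samples at 2, 4, 6, 8, 24 h serially diluted in TSBG, plated on nutrient agar, incubated overnight at 37 °C, colonies counted. Duplicates, at least two separate repeats.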

[8] = Hemolytic activity against sheep blood assessed as blood cell lysis at 200 uM incubated for 1 hr by UV-visible spectrophotometry; type: ADME, tissue-based, Ovis aries; details: sheep blood cells, read-out: Activity
Procedure, shortened: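 Defibrinated sheep blood centrifuged, washed and resuspended in PBS three times, then diluted 10-fold. Compound added from DMSO stock; 1% Triton X as 100% lysis and PBS as zero lysis. Shaken at 200 rpm, 37 °C, 1 h, then centrifuged. Supernatant diluted 40-fold in water and absorbance read at 540 nm.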

[9] = test system: Staphylococcus aureus; assay: Inhibition of biofilm formation in methicillin-resistant Staphylococcus aureus ATCC 6538 incubated for 24 hrs by crystal violet staining based assay; type: functional, organism-based; details: ATCC 6538, 24 h; procedure, shortened: as §3
[10] = test system: Staphylococcus aureus; assay: Inhibition of biofilm formation in methicillin-resistant Staphylococcus aureus ATCC 33591 incubated for 24 hrs by crystal violet staining based assay; type: functional, organism-based; details: ATCC 33591, 24 h; procedure, shortened: as §3
[11] = test system: Staphylococcus aureus; assay: Inhibition of biofilm formation in methicillin-resistant Staphylococcus aureus BAA-44 incubated for 24 hrs by crystal violet staining based assay; type: functional, organism-based; details: BAA-44, 24 h; procedure, shortened: as §3
[12] = test system: Klebsiella pneumoniae; assay: Effect on lipid A substitution pattern of lipopolysaccharide in Klebsiella pneumoniae B9 by mass spectrometry; type: functional
[13] = test system: Klebsiella pneumoniae; assay: Potentiation of colistin-induced antibacterial activity against Klebsiella pneumoniae B9 assessed as colistin MIC at 60 uM incubated for 16 hrs by broth microdilution assay (reference value: 512 ug/ml); type: functional; procedure, shortened: as §1
[14] = test system: Klebsiella pneumoniae; assay: Potentiation of colistin-induced antibacterial activty against Klebsiella pneumoniae F2210219mcr-1 assessed as fractional inhibitory concentration index incubated for 16 hrs in presence of colistin by checkerboard assay; type: functional
Procedure, shortened: (§4)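 Checkerboard in CAMHB inoculated with K. pneumoniae at 5 x 10⁵ CFU/mL. Compound serially diluted 2-fold down rows and colistin across columns, starting each at 2x top concentration; one row and one column give single-agent MICs.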

[15] = test system: Klebsiella pneumoniae; assay: Potentiation of colistin-induced antibacterial activty against Klebsiella pneumoniae A5 assessed as fractional inhibitory concentration index incubated for 16 hrs in presence of colistin by checkerboard assay; type: functional; procedure, shortened: as §4
[16] = test system: Klebsiella pneumoniae; assay: Potentiation of colistin-induced antibacterial activty against Klebsiella pneumoniae B9 assessed as fractional inhibitory concentration index incubated for 16 hrs in presence of colistin by checkerboard assay; type: functional; procedure, shortened: as §4
[17] = test system: Klebsiella pneumoniae; assay: Potentiation of colistin-induced antibacterial activty against Klebsiella pneumoniae B9 assessed as fold reduction in colistin MIC at 60 uM incubated for 16 hrs by broth microdilution assay; type: functional; procedure, shortened: as §1

SMILES	MIC [1] [µg/mL]	MIC [2] [µM]	MIC [3] [µM]	pIC50 [4]	inhibition at 200 µM [5] [%]	Activity [6]	MIC [7] [µM]	Activity [7]	hemolysis at 1 h, 200 µM [8] [%]	pIC50 [9]	pIC50 [10]	pIC50 [11]	Activity [12]	MIC [13] [µg/mL]	fractional inhibitory concentration index (FICI) [14]	fractional inhibitory concentration index (FICI) [15]	fractional inhibitory concentration index (FICI) [16]	fold change (FC) [17]
Cl.Nc1ncc(-c2ccccc2NC(=O)c2cc(F)cc(F)c2)cn1	> 64	≥ 200	≥ 200	< 3.70	> 50	inactive												
Cl.Nc1ncc(-c2cccc(NC(=O)c3cc(F)cc(F)c3)c2)cn1	> 64	≥ 200	≥ 200	< 3.70	> 50	inactive												
Nc1nccc(-c2cccc(NC(=O)c3cc(Cl)cc(Br)c3)c2)n1				4.56			> 200											
Cl.Nc1ncc(-c2cccc(NC(=O)c3cc(Cl)cc(Cl)c3)c2)cn1	> 64	≥ 200	≥ 200	< 3.70	> 50	inactive												
Cl.Nc1nccc(-c2cccc(NC(=O)c3cc(Cl)cc(Cl)c3)c2)n1	> 64	≥ 200	≥ 200	4.58	> 50	inactive		inactive	5	4.60	4.58	4.53						
Cl.Nc1nccc(-c2ccccc2NC(=O)c2cc(F)cc(F)c2)n1	> 64	≥ 200	≥ 200	< 3.70	> 50	inactive												
Cl.Nc1ncc(-c2ccccc2NC(=O)c2cc(Cl)cc(Cl)c2)cn1	> 64	≥ 200	≥ 200	< 4.00	> 50	inactive												
Cl.Nc1nccc(-c2ccccc2NC(=O)c2cc(Br)cc(Br)c2)n1	> 64	≥ 200	≥ 200	< 3.70	> 50	inactive												
Cl.Nc1nccc(-c2cccc(NC(=O)c3cc(Br)cc(Br)c3)c2)n1	> 64	≥ 200	≥ 200	4.76	> 50	inactive		inactive	3.4	4.81	4.69	4.85	inactive	16	<=0.19	<=0.31	<=0.09	32
Cl.Nc1ncc(-c2ccc(NC(=O)c3cc(F)cc(F)c3)cc2)cn1	> 64	≥ 200	≥ 200	< 3.70	> 50	inactive												
Cl.Nc1nccc(-c2cccc(NC(=O)c3cc(F)cc(F)c3)c2)n1	> 64	≥ 200	≥ 200	< 3.70	> 50	inactive												
Cl.Nc1ncc(-c2cccc(NC(=O)c3cc(Br)cc(Br)c3)c2)cn1	> 64	≥ 200	≥ 200	4.37	> 50	inactive												
Cl.Nc1ncc(-c2ccc(NC(=O)c3cc(Br)cc(Br)c3)cc2)cn1	> 64	≥ 200	≥ 200	< 4.00	> 50	inactive												
CCCCCCCCCC(=O)NCCCc1cnc(N)nc1												4.14						
Cl.Nc1nccc(-c2ccc(NC(=O)c3cc(Cl)cc(Cl)c3)cc2)n1	> 64	≥ 200	≥ 200	4.39	> 50	inactive												
Cl.Nc1nccc(-c2ccc(NC(=O)c3cc(Br)cc(Br)c3)cc2)n1	> 64	≥ 200	≥ 200	< 4.30	> 50	inactive												
Cl.Nc1ncc(-c2ccc(NC(=O)c3cc(Cl)cc(Cl)c3)cc2)cn1	> 64	≥ 200	≥ 200	< 3.70	> 50	inactive												
Cl.Nc1nccc(-c2ccccc2NC(=O)c2cc(Cl)cc(Cl)c2)n1	> 64	≥ 200	≥ 200	< 4.30	> 50	inactive												
Cl.Nc1ncc(-c2ccccc2NC(=O)c2cc(Br)cc(Br)c2)cn1	> 64	≥ 200	≥ 200	4.16	> 50	inactive												
Cl.Nc1nccc(-c2ccc(NC(=O)c3cc(F)cc(F)c3)cc2)n1	> 64	≥ 200	≥ 200	< 3.70	> 50	inactive												
